Compound activity: PubChem, PCMD
Yeast growth tox: Inhibitors of S. cerevisiae growth, toxicity; S. cerevisiae wild-type growth, A595 turbidity, 16 h; growth inhibition, % at 25 µM (by protocol); 30,000 tested, 0.3% active; AID 685;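 active = mutant and wild-type yeast strains alike exhibit over 30% growth inhibition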;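 note: 0% = untreated cell controls and 100% = YPD media blanks without cells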
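System: S. cerevisiae wild-type or eIF2Bepsilon-R284H mutant strain; times: 16 h growth with compound, 30 °C; signal: absorbance at 595 nm (turbidity); measure: growth inhibition (%) versus cell controls and blanks; compound: 25 µM single dose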
Yeast eIF2B: eIF2B (yeast) activity modulation; inhibition, % at 25 µM (by protocol); 27,000 tested, 0.91% active; S. cerevisiae eIF2B-epsilon R284H, GCN4-lacZ luminescence;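 active = mutant luminescence inhibited past about 50% while wild type luminescence and mutant growth stay under set limits, limit read from the data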
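System: Yeast eIF2B-epsilon R284H mutant carrying GCN4–beta-galactosidase fusion | Read-out basis: Percent inhibition, luminescence and growth | Compound: 25 µM single dose | Times: 16 h at 30 °C exposure | Measured by: Luminescence and A595 | Buffer or medium: YPD medium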
Active calls of the source: *. Most compounds without a hit are left out; they make up all but 1.1% or so of the library.

For CN(C)C(=O)Oc1ccc(OC(=O)c2ccccc2)cc1 the results were Yeast growth tox 0.5 and Yeast eIF2B 51.1*.
`c1ccc2c(c1)CNc1ccccc1O2` gave Yeast growth tox -11.8 and Yeast eIF2B 56.5*.
For CCOP(=O)(C#CC(C)(C)C)C1(O)CCCCC1 (configuration not stated) the results were Yeast growth tox 1.7 and Yeast eIF2B 39.8.
CC(N=Cc1c(O)[nH]c(=O)[nH]c1=O)c1ccccc1 (configuration not stated) was read as Yeast growth tox -15.7 and Yeast eIF2B 13.9.
O=C(COc1ccc(Cl)cc1Cl)N1CCN(C/C=C/c2ccccc2)CC1 was read as Yeast growth tox 44.2* and Yeast eIF2B 31.6.
COC(=O)CC1=C(C(=O)OC)C2(C(=O)Nc3c(C)cccc32)C(C#N)=C(N)O1 (configuration not stated) was read as Yeast growth tox 29.5 and Yeast eIF2B 21.9.
For Cc1ccc2c(c1)CNc1ccccc1O2 the results were Yeast growth tox 15.5 and Yeast eIF2B 21.8.
Screening CN1CCN(C(=O)COc2ccc(S(=O)(=O)NCc3ccccc3)cc2Cl)CC1 returned Yeast growth tox 15.8.
CN(C)Cc1ccccc1OC(=O)N(C)C was read as Yeast growth tox 10.0 and Yeast eIF2B 18.8.
